Measured values published in ChEMBL document CHEMBL5724801, “EUbOPEN Chemogenomics Library - Multiplex” (2024).
Where “and” joins values, the source holds several entries; their conditions need not be identical. Identical values can stand only once.

System: Fibroblast
Experiment: Multiplex assay against human fibroblast
Assay type: toxicity, cell-based
Summary of the method: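 On a CQ1 microscope at 37°C and 5% CO2, live cells were imaged after compound addition. They had been stained at seeding with Hoechst33342, BioTracker Green Microtubule Cytoskeleton Dye, MitoTracker Red and Annexin V Alexa Fluor 680. CellPathfinder machine-learning gating assigned cells to Hoechst high-intensity objects or normal cells, normal cells to healthy, pyknosed or fragmented nuclei, and pyknosed cells to mitotic or apoptotic. Tubulin, mitochondrial-mass and membrane-permeability phenotypes are per cents of healthy-nucleus cells.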

[1] = 12 h, 1 µM, compound concentration 1 uM
[2] = 12 h, 10 µM, compound concentration 10 uM
[3] = 24 h, 1 µM, compound concentration 1 uM
[4] = 24 h, 10 µM, compound concentration 10 uM
[5] = 48 h, 1 µM, compound concentration 1 uM
[6] = 48 h, 10 µM, compound concentration 10 uM

## Cc1ccc(-c2ccc(F)cc2COc2ccc(CCC(=O)O)cc2)cc1
[1]
  Population Apoptotic (%): 42% and 37%
  Population Fragmented Nuclei (%): 13% and 23%
  Population Healthy Nuclei (%): 64% and 45%
  Population Mitotic Cells (%): 57% and 62%
  Population Normal (%): 99% and 93%
  Population Pyknosed Nuclei (%): 21% and 30%
  Population Tubulin-Different-Phenotype (%): 26%
  Total Cell Count: 131 and 148
[2]
  Population Apoptotic (%): 19% and 31%
  Population Fragmented Nuclei (%): 15% and 23%
  Population Healthy Nuclei (%): 67% and 51%
  Population Mitotic Cells (%): 80% and 68%
  Population Normal (%): 99% and 93%
  Population Pyknosed Nuclei (%): 16% and 25%
  Population Tubulin-Different-Phenotype (%): 23% and 38%
  Total Cell Count: 125 and 136
[3]
  Population Apoptotic (%): 38% and 62%
  Population Fragmented Nuclei (%): 16% and 25%
  Population Healthy Nuclei (%): 67% and 46%
  Population Mitotic Cells (%): 61% and 37%
  Population Normal (%): 97% and 95%
  Population Pyknosed Nuclei (%): 15% and 27%
  Population Tubulin-Different-Phenotype (%): 23% and 33%
  Total Cell Count: 136 and 139
[4]
  Population Apoptotic (%): 47% and 46%
  Population Fragmented Nuclei (%): 9% and 26%
  Population Healthy Nuclei (%): 75% and 53%
  Population Mitotic Cells (%): 52% and 53%
  Population Normal (%): 98% and 92%
  Population Pyknosed Nuclei (%): 15% and 20%
  Population Tubulin-Different-Phenotype (%): 20% and 55%
  Total Cell Count: 127 and 136
[5]
  Population Apoptotic (%): 56% and 69%
  Population Fragmented Nuclei (%): 21% and 29%
  Population Healthy Nuclei (%): 62% and 55%
  Population Mitotic Cells (%): 43% and 30%
  Population Normal (%): 96%
  Population Pyknosed Nuclei (%): 15%
  Population Tubulin-Different-Phenotype (%): 24% and 46%
  Total Cell Count: 150 and 155
[6]
  Population Apoptotic (%): 72% and 48%
  Population Fragmented Nuclei (%): 11% and 30%
  Population Healthy Nuclei (%): 78% and 45%
  Population Mitotic Cells (%): 27% and 51%
  Population Normal (%): 96% and 92%
  Population Pyknosed Nuclei (%): 9% and 23%
  Total Cell Count: 121 and 140

## C[C@H](C[C@H](N)C(=O)O)C(=O)O [2S,4R-4-METHYLGLUTAMATE]
[1]
  Population Apoptotic (%): 17.14% and 40%
  Population Fragmented Nuclei (%): 10.46% and 7.78%
  Population Healthy Nuclei (%): 66.67% and 77.25%
  Population Hoechst High Intensity Objects (%): 0%
  Population Membrane Permeable-Phenotype (%): 1.96% and 3.1%
  Population Mitochondria Different-Phenotype (%): 8.82% and 6.98%
  Population Mitotic Cells (%): 82.86% and 60%
  Population Normal (%): 100%
  Population Pyknosed Nuclei (%): 22.88% and 14.97%
  Population Tubulin-Different-Phenotype (%): 9.8% and 13.95%
  Total Cell Count: 153 and 167
[2]
  Population Apoptotic (%): 12.5% and 8.57%
  Population Fragmented Nuclei (%): 12.57% and 5.6%
  Population Healthy Nuclei (%): 64.57% and 79.31%
  Population Hoechst High Intensity Objects (%): 0%
  Population Mitochondria Different-Phenotype (%): 11.5% and 11.96%
  Population Mitotic Cells (%): 87.5% and 91.43%
  Population Normal (%): 100%
  Population Pyknosed Nuclei (%): 22.86% and 15.09%
  Population Tubulin-Different-Phenotype (%): 17.7% and 19.02%
  Total Cell Count: 175 and 232
[3]
  Population Fragmented Nuclei (%): 9.47% and 7.6%
  Population Healthy Nuclei (%): 73.16% and 83.04%
  Population Hoechst High Intensity Objects (%): 0%
  Population Membrane Permeable-Phenotype (%): 3.6% and 1.41%
  Population Mitochondria Different-Phenotype (%): 2.16% and 9.86%
  Population Mitotic Cells (%): 90.91% and 68.75%
  Population Normal (%): 100%
  Population Pyknosed Nuclei (%): 17.37% and 9.36%
  Population Tubulin-Different-Phenotype (%): 12.95% and 10.56%
  Total Cell Count: 190 and 171
[4]
  Population Apoptotic (%): 19.35% and 15.79%
  Population Fragmented Nuclei (%): 10.38% and 3.95%
  Population Healthy Nuclei (%): 72.68% and 87.72%
  Population Hoechst High Intensity Objects (%): 0%
  Population Membrane Permeable-Phenotype (%): 6.02% and 0%
  Population Mitochondria Different-Phenotype (%): 6.02% and 4.5%
  Population Mitotic Cells (%): 80.65% and 84.21%
  Population Normal (%): 100%
  Population Pyknosed Nuclei (%): 16.94% and 8.33%
  Population Tubulin-Different-Phenotype (%): 18.05% and 14.5%
  Total Cell Count: 183 and 228
[5]
  Population Apoptotic (%): 16.67% and 37.5%
  Population Fragmented Nuclei (%): 6.91% and 10.23%
  Population Healthy Nuclei (%): 84.79% and 85.23%
  Population Hoechst High Intensity Objects (%): 0%
  Population Membrane Permeable-Phenotype (%): 1.63% and 1.33%
  Population Mitotic Cells (%): 83.33% and 62.5%
  Population Normal (%): 100%
  Population Pyknosed Nuclei (%): 8.29% and 4.55%
  Population Tubulin-Different-Phenotype (%): 10.33% and 18%
  Total Cell Count: 217 and 176
[6]
  Population Apoptotic (%): 28.57% and 21.43%
  Population Fragmented Nuclei (%): 9.04% and 3.43%
  Population Healthy Nuclei (%): 83.51% and 90.56%
  Population Hoechst High Intensity Objects (%): 0%
  Population Membrane Permeable-Phenotype (%): 0% and 2.37%
  Population Mitotic Cells (%): 71.43% and 78.57%
  Population Normal (%): 100%
  Population Pyknosed Nuclei (%): 7.45% and 6.01%
  Population Tubulin-Different-Phenotype (%): 10.83% and 15.64%
  Total Cell Count: 188 and 233

## CN(C)CCCn1cc(C2=C(c3c[nH]c4ccccc34)C(=O)NC2=O)c2ccccc21 [GF-109203]
[1]
  Population Apoptotic (%): 9.09% and 22.5%
  Population Healthy Nuclei (%): 57.53% and 77.2%
  Population Hoechst High Intensity Objects (%): 0%
  Population Membrane Permeable-Phenotype (%): 4.67% and 8.05%
  Population Mitochondria Different-Phenotype (%): 13.08% and 28.19%
  Population Mitotic Cells (%): 90.91% and 77.5%
  Population Normal (%): 100%
  Population Pyknosed Nuclei (%): 29.57% and 20.73%
  Population Tubulin-Different-Phenotype (%): 29.91% and 44.3%
  Total Cell Count: 186 and 193
[2]
  Population Apoptotic (%): 5.95% and 14.93%
  Population Fragmented Nuclei (%): 4.14% and 6.85%
  Population Healthy Nuclei (%): 46.15% and 47.26%
  Population Hoechst High Intensity Objects (%): 0%
  Population Membrane Permeable-Phenotype (%): 14.1% and 14.49%
  Population Mitochondria Different-Phenotype (%): 57.69% and 36.23%
  Population Mitotic Cells (%): 94.05% and 85.07%
  Population Normal (%): 100%
  Population Pyknosed Nuclei (%): 49.7% and 45.89%
  Population Tubulin-Different-Phenotype (%): 84.62% and 86.96%
  Total Cell Count: 169 and 146
[3]
  Population Fragmented Nuclei (%): 6.12% and 5.42%
  Population Healthy Nuclei (%): 63.78% and 77.34%
  Population Hoechst High Intensity Objects (%): 0%
  Population Membrane Permeable-Phenotype (%): 11.2% and 2.55%
  Population Mitochondria Different-Phenotype (%): 10.4% and 22.93%
  Population Mitotic Cells (%): 98.31% and 85.71%
  Population Normal (%): 100%
  Population Pyknosed Nuclei (%): 30.1% and 17.24%
  Population Tubulin-Different-Phenotype (%): 35.2% and 51.59%
  Total Cell Count: 196 and 203
[4]
  Population Fragmented Nuclei (%): 6.7% and 5.38%
  Population Healthy Nuclei (%): 54.19% and 38.46%
  Population Hoechst High Intensity Objects (%): 0%
  Population Membrane Permeable-Phenotype (%): 11.34% and 10%
  Population Mitochondria Different-Phenotype (%): 50.52% and 40%
  Population Mitotic Cells (%): 95.71% and 80.82%
  Population Normal (%): 100%
  Population Pyknosed Nuclei (%): 39.11% and 56.15%
  Population Tubulin-Different-Phenotype (%): 94.85% and 94%
  Total Cell Count: 179 and 130
[5]
  Population Fragmented Nuclei (%): 9.05% and 3.52%
  Population Healthy Nuclei (%): 77.62% and 88.94%
  Population Hoechst High Intensity Objects (%): 0%
  Population Membrane Permeable-Phenotype (%): 3.07% and 7.91%
  Population Mitochondria Different-Phenotype (%): 12.27% and 18.64%
  Population Mitotic Cells (%): 92.86% and 66.67%
  Population Normal (%): 100%
  Population Pyknosed Nuclei (%): 13.33% and 7.54%
  Population Tubulin-Different-Phenotype (%): 25.15% and 48.02%
  Total Cell Count: 210 and 199
[6]
  Population Apoptotic (%): 20.9% and 48.15%
  Population Fragmented Nuclei (%): 6.19% and 13.29%
  Population Healthy Nuclei (%): 59.28% and 30.07%
  Population Hoechst High Intensity Objects (%): 0%
  Population Mitochondria Different-Phenotype (%): 56.52% and 46.51%
  Population Mitotic Cells (%): 79.1% and 51.85%
  Population Normal (%): 100%
  Population Pyknosed Nuclei (%): 34.54% and 56.64%
  Population Tubulin-Different-Phenotype (%): 93.04% and 86.05%
  Total Cell Count: 194 and 143
